Measurements from ChEMBL document CHEMBL5724801, “EUbOPEN Chemogenomics Library - Multiplex” (2024).
Several values for one entry are separate records, joined by “and”; a condition that tells them apart may be missing. Equal values may be shown once.

Tests used:
Fibroblast = test: Multiplex assay against human fibroblast; format: toxicity, cell-based
Outline: (§1)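 Live cells were stained at seeding with Hoechst33342, BioTracker Green Microtubule Cytoskeleton Dye, MitoTracker Red and Annexin V Alexa Fluor 680. Following compound addition, they were imaged on a CQ1 microscope at 37°C and 5% CO2 and gated by CellPathfinder machine learning into Hoechst high-intensity objects or normal cells, with normal cells split into healthy, pyknosed or fragmented nuclei and pyknosed cells into mitotic or apoptotic. Tubulin, mitochondrial-mass and membrane-permeability phenotypes are per cents of healthy-nucleus cells.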

HEK-293T = test: Multiplex assay against HEK293T; format: toxicity, cell-based; conditions: human; outline: as §1
[1] = 24 h, 10 µM, compound concentration 10 uM
[2] = 48 h, 1 µM, compound concentration 1 uM
[3] = 48 h, 10 µM, compound concentration 10 uM
[4] = 12 h, 1 µM, compound concentration 1 uM
[5] = 12 h, 10 µM, compound concentration 10 uM
[6] = 24 h, 1 µM, compound concentration 1 uM

C=CCN1C[C@H](C(=O)N(CCCN(C)C)C(=O)NCC)C[C@@H]2c3cccc4[nH]cc(c34)C[C@H]21 [CABERGOLINE]
Population Fragmented Nuclei (%) (Fibroblast; [1]): 28% and 43% | Population Healthy Nuclei (%) (Fibroblast; [1]): 65% and 46% | Population Hoechst High Intensity Objects (%) (Fibroblast; [1]): 1% and 10% | Population Membrane Permeable-Phenotype (%) (Fibroblast; [1]): 0% and 2% | Population Mitochondria Different-Phenotype (%) (Fibroblast; [1]): 7% and 5% | Population Mitotic Cells (%) (Fibroblast; [1]): 26% and 56% | Population Normal (%) (Fibroblast; [1]): 98% and 89% | Population Pyknosed Nuclei (%) (Fibroblast; [1]): 5% and 9% | Population Tubulin-Different-Phenotype (%) (Fibroblast; [1]): 44% and 53% | Total Cell Count (Fibroblast; [1]): 274 and 181 | Population Apoptotic (%) (Fibroblast; [2]): 56% and 58% | Population Fragmented Nuclei (%) (Fibroblast; [2]): 15% and 24% | Population Healthy Nuclei (%) (Fibroblast; [2]): 75% and 54% | Population Hoechst High Intensity Objects (%) (Fibroblast; [2]): 5% and 7% | Population Membrane Permeable-Phenotype (%) (Fibroblast; [2]): 0% and 6% | Population Mitochondria Different-Phenotype (%) (Fibroblast; [2]): 6% and 1% | Population Mitotic Cells (%) (Fibroblast; [2]): 43% and 41% | Population Normal (%) (Fibroblast; [2]): 94% and 92% | Population Pyknosed Nuclei (%) (Fibroblast; [2]): 8% and 21% | Population Tubulin-Different-Phenotype (%) (Fibroblast; [2]): 34% and 33% | Total Cell Count (Fibroblast; [2]): 189 and 156 | Population Apoptotic (%) (Fibroblast; [3]): 72% and 46% | Population Fragmented Nuclei (%) (Fibroblast; [3]): 24% and 52% | Population Healthy Nuclei (%) (Fibroblast; [3]): 68% and 37% | Population Hoechst High Intensity Objects (%) (Fibroblast; [3]): 4% and 5% | Population Membrane Permeable-Phenotype (%) (Fibroblast; [3]): 1% and 6% | Population Mitochondria Different-Phenotype (%) (Fibroblast; [3]): 4% and 11% | Population Mitotic Cells (%) (Fibroblast; [3]): 27% and 53% | Population Normal (%) (Fibroblast; [3]): 95% and 94% | Population Pyknosed Nuclei (%) (Fibroblast; [3]): 6% and 9% | Population Tubulin-Different-Phenotype (%) (Fibroblast; [3]): 46% and 44% | Total Cell Count (Fibroblast; [3]): 282 and 170 | Population Apoptotic (%) (HEK-293T; [4]): 36% and 37% | Population Fragmented Nuclei (%) (HEK-293T; [4]): 4% and 5% | Population Healthy Nuclei (%) (HEK-293T; [4]): 76% and 79% | Population Hoechst High Intensity Objects (%) (HEK-293T; [4]): 8% | Population Membrane Permeable-Phenotype (%) (HEK-293T; [4]): 0% | Population Mitochondria Different-Phenotype (%) (HEK-293T; [4]): 51% and 68% | Population Mitotic Cells (%) (HEK-293T; [4]): 63% and 62% | Population Normal (%) (HEK-293T; [4]): 91% | Population Pyknosed Nuclei (%) (HEK-293T; [4]): 18% and 14% | Population Tubulin-Different-Phenotype (%) (HEK-293T; [4]): 41% and 24% | Total Cell Count (HEK-293T; [4]): 370 and 322 | Population Apoptotic (%) (HEK-293T; [5]): 53% and 60% | Population Fragmented Nuclei (%) (HEK-293T; [5]): 8% and 6% | Population Healthy Nuclei (%) (HEK-293T; [5]): 76% and 78% | Population Hoechst High Intensity Objects (%) (HEK-293T; [5]): 12% and 8% | Population Membrane Permeable-Phenotype (%) (HEK-293T; [5]): 0% | Population Mitochondria Different-Phenotype (%) (HEK-293T; [5]): 65% and 81% | Population Mitotic Cells (%) (HEK-293T; [5]): 46% and 40% | Population Normal (%) (HEK-293T; [5]): 87% and 91% | Population Pyknosed Nuclei (%) (HEK-293T; [5]): 14% | Population Tubulin-Different-Phenotype (%) (HEK-293T; [5]): 54% and 55% | Total Cell Count (HEK-293T; [5]): 438 and 371 | Population Apoptotic (%) (HEK-293T; [6]): 43% and 40% | Population Fragmented Nuclei (%) (HEK-293T; [6]): 9% and 6% | Population Healthy Nuclei (%) (HEK-293T; [6]): 80% and 83% | Population Hoechst High Intensity Objects (%) (HEK-293T; [6]): 4% and 6% | Population Membrane Permeable-Phenotype (%) (HEK-293T; [6]): 1% and 0% | Population Mitochondria Different-Phenotype (%) (HEK-293T; [6]): 29% and 46% | Population Mitotic Cells (%) (HEK-293T; [6]): 56% and 59% | Population Normal (%) (HEK-293T; [6]): 95% and 93% | Population Pyknosed Nuclei (%) (HEK-293T; [6]): 10% and 9% | Population Tubulin-Different-Phenotype (%) (HEK-293T; [6]): 20% and 19% | Total Cell Count (HEK-293T; [6]): 512 and 406 | Population Apoptotic (%) (HEK-293T; [1]): 37% and 42% | Population Fragmented Nuclei (%) (HEK-293T; [1]): 10% | Population Healthy Nuclei (%) (HEK-293T; [1]): 77% and 79% | Population Hoechst High Intensity Objects (%) (HEK-293T; [1]): 8% and 12% | Population Membrane Permeable-Phenotype (%) (HEK-293T; [1]): 0% | Population Mitochondria Different-Phenotype (%) (HEK-293T; [1]): 51% and 64% | Population Mitotic Cells (%) (HEK-293T; [1]): 62% and 57% | Population Normal (%) (HEK-293T; [1]): 91% and 87% | Population Pyknosed Nuclei (%) (HEK-293T; [1]): 11% and 9% | Population Tubulin-Different-Phenotype (%) (HEK-293T; [1]): 48% and 43% | Total Cell Count (HEK-293T; [1]): 556 and 425 | Population Apoptotic (%) (HEK-293T; [2]): 13% and 35% | Population Fragmented Nuclei (%) (HEK-293T; [2]): 12% and 11% | Population Healthy Nuclei (%) (HEK-293T; [2]): 80% and 81% | Population Hoechst High Intensity Objects (%) (HEK-293T; [2]): 4% and 3% | Population Membrane Permeable-Phenotype (%) (HEK-293T; [2]): 1% | Population Mitochondria Different-Phenotype (%) (HEK-293T; [2]): 21% and 23% | Population Mitotic Cells (%) (HEK-293T; [2]): 86% and 65% | Population Normal (%) (HEK-293T; [2]): 95% and 96% | Population Pyknosed Nuclei (%) (HEK-293T; [2]): 7% and 6% | Population Tubulin-Different-Phenotype (%) (HEK-293T; [2]): 16% and 10% | Total Cell Count (HEK-293T; [2]): 763 and 633 | Population Apoptotic (%) (HEK-293T; [3]): 26% and 43% | Population Fragmented Nuclei (%) (HEK-293T; [3]): 13% and 10% | Population Healthy Nuclei (%) (HEK-293T; [3]): 76% and 82% | Population Hoechst High Intensity Objects (%) (HEK-293T; [3]): 5% and 6% | Population Membrane Permeable-Phenotype (%) (HEK-293T; [3]): 0% | Population Mitochondria Different-Phenotype (%) (HEK-293T; [3]): 35% and 32% | Population Mitotic Cells (%) (HEK-293T; [3]): 73% and 56% | Population Normal (%) (HEK-293T; [3]): 94% and 93% | Population Pyknosed Nuclei (%) (HEK-293T; [3]): 9% and 6% | Population Tubulin-Different-Phenotype (%) (HEK-293T; [3]): 25% and 20% | Total Cell Count (HEK-293T; [3]): 786 and 676
